Experimental data pooled from the literature.
CDK2: Cyclin-dependent kinase 2 (CDK2, Homo sapiens, UniProt P24941)

COc1cc(Br)cc(C2NC(=O)NC(C)=C2C(=O)OCc2ccccc2)c1O (stereo not drawn)  inhibition (Voltage-dependent L-type calcium channel subunit alpha-1C (Cacna1c, Rattus norvegicus, UniProt P22002); ion current, inhibitor, patch clamp; HEK293; 10 µM): > 60%
Cc1cc(S(=O)(=O)NC2CC(N3CCN(CC4CCN(c5cccc6c5n(C)c(=O)n6C5CCC(=O)NC5=O)CC4)C4(CC4)C3)C2)ccc1Nc1ncc(C(F)(F)F)c(N2CCC[C@](C)(O)C2)n1 (stereo partly drawn)  Dmax (CDK2; protein level, degrader, western blot; MKN-1): 92%
C1=C/COCc2cc(ccc2OCCN2CCCC2)Nc2nccc(n2)-c2cccc(c2)COC/1  remaining signal (Cyclin-dependent kinase 2 homolog (CRK2, Plasmodium falciparum, UniProt P61075); cell-free assay; 0.1 µM): 85%
C[C@H]1CN(CC2CCN(c3ccc(C4CCC(=O)NC4=O)cc3F)CC2)CC[C@H]1NS(=O)(=O)c1ccc(Nc2ncc(C(F)(F)F)c(N3CCC[C@](C)(O)C3)n2)c(F)c1 (stereo partly drawn)  Dmax (CDK2; protein level, degrader, western blot; TOV21G): 93%
CCN1/C(=C/C(C)=O)Sc2ccc(F)cc21  inhibition (Alpha-1A adrenergic receptor (Adra1a, Rattus norvegicus, UniProt P43140); ligand displacement, radioligand; 10 µM): 1.54%
C#Cc1cc(-c2cc(Nc3nc(N[C@@H](C)c4ccc(F)cn4)ncc3Cl)n[nH]2)ccc1C=O  inhibition (Tyrosine-protein kinase Fyn (FYN, Homo sapiens, UniProt P06241); enzyme activity, inhibitor; 0.2 µM): 66.5%
Cc1cc(=O)oc2cc(NC(=O)[C@H](CCCN=C(N)N)NC(=O)[C@H](CCCN=C(N)N)NC(=O)OCc3ccccc3)ccc12  Km (Cathepsin B (CTSB, Homo sapiens, UniProt P07858); enzyme activity, substrate, fluorescence; pH 5): 858 µM
Cc1cc(S(=O)(=O)NCCO[C@H]2CC[C@H](CN3CCC(c4ccc5c(c4)n(C)c(=O)n5C4CCC(=O)NC4=O)CC3)CC2)ccc1Nc1ncc(C(F)(F)F)c([C@H]2CC[C@@](C)(O)CC2)n1 (stereo partly drawn)  Dmax (CDK2; protein level, degrader, western blot; MKN-1): 90%
CCCCC(=O)Nc1ccc(-c2ccc3ncn(CCC)c(=O)c3c2)cn1  remaining binding (Serine/threonine-protein kinase D3 (PRKD3, Homo sapiens, UniProt O94806); binding, competition with immobilised ligand; 0.5 µM): 92%
NC/C(=C\F)COc1cccc(Cn2c(=S)[nH]c(=O)c3[nH]cnc32)c1  inhibition (Voltage-dependent N-type calcium channel subunit alpha-1B (Cacna1b, Rattus norvegicus, UniProt Q02294); ligand displacement, radioligand; 10 µM): < 50%
C[C@]1(O)CCCN(c2nc(Nc3ccc(S(=O)(=O)N[C@H]4CC[C@H](CN5CCN(c6ccc(C7CCC(=O)NC7=O)cc6F)CC5)CC4)cc3F)ncc2C(F)(F)F)C1 (stereo partly drawn)  Dmax (CDK2; protein level, degrader, western blot; TOV21G): 95%
Cc1cc(O)c(-c2ccc([C@@H](C)CN(C)C)cc2)c2c1[nH]c(=O)c1sccc12  inhibition (MAP kinase-activated protein kinase 3 (MAPKAPK3, Homo sapiens, UniProt Q16644); enzyme activity, inhibitor; 0.1 µM): -21.1%
